ChEMBL document CHEMBL3098002, “Cassaine diterpene alkaloids from Erythrophleum fordii and their anti-angiogenic effect” (Bioorg Med Chem Lett, 2014)
The source made the active and inactive calls. No cut-off for these calls is given here.

Assays:
HUVEC [1] = test: Cytotoxicity against HUVEC assessed as cell viability at 3 to 30 ug/ml after 48 hrs by MTT assay; format: cell-based; details: human
Method in brief: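 HUVECs were grown on gelatin-coated plates to 80% confluency, then treated for 48 h alongside a 0.1% DMSO control. MTT was added to a final 0.05% for 3 h at 37 °C. Formazan was dissolved in DMSO and read at 570 nm against 630 nm reference. Viability was expressed as a percentage of untreated cells.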

HUVEC [2] = test: Antiangiogenic activity against HUVEC assessed as inhibition of capillary-like tube formation at 3 ug/ml after 15 hrs by Matrigel assay relative to control; format: functional; details: Homo sapiens
Method in brief: (§1)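 HUVECs were grown in M199 with 20% FBS, 1% penicillin/streptomycin, 0.01% heparin and ECGS on 0.2% gelatin-coated plates at 37 °C in 5% CO2. For the assay, 1 × 10^4 cells were suspended in medium containing compound and added onto polymerized Matrigel at 37 °C. Cultures were photographed at ×100 and tubes counted. Values were normalized to solvent controls (100%), n = 3, mean ± SD.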

HUVEC [3] = test: Antiangiogenic activity against HUVEC assessed as inhibition of capillary-like tube formation at 30 ug/ml after 15 hrs by Matrigel assay relative to control; format: functional; details: Homo sapiens; method in brief: as §1
HUVEC [4] = test: Antiangiogenic activity against HUVEC assessed as inhibition of capillary-like tube formation at 3 to 30 ug/ml after 15 hrs by Matrigel assay relative to control; format: functional, cell-based; details: Homo sapiens; method in brief: as §1
HUVEC [5] = test: Cytotoxicity against HUVEC at 3 to 30 ug/ml by LDH release assay; format: cell-based; details: human

Row | Compound | Activity (HUVEC [1]) | inhibition (HUVEC [2]) | inhibition at 30 µg/mL (HUVEC [3]) | inhibition (HUVEC [4]) | inhibition at 3 µg/mL (HUVEC [2]) | Activity (HUVEC [5])
1 | COC(=O)[C@@]1(C)[C@@H](OC(C)=O)CC[C@@]2(C)[C@H]1[C@@H](O)C(=O)[C@H]1[C@@H](C)/C(=C/C(=O)N(C)CCO)CC[C@@H]12 | Non-toxic | Active | – | – | – | –
2 | COC(=O)[C@@]1(C)CCC[C@@]2(C)[C@H]1[C@@H](O)C(=O)[C@H]1[C@@H](C)/C(=C/C(=O)N(C)CCO)CC[C@@H]12 | Non-toxic | Active | – | – | – | –
3 | COC(=O)[C@@]1(C)[C@@H](OC(C)=O)CC[C@@]2(C)[C@H]1CC(=O)[C@H]1[C@@H](C)/C(=C/C(=O)N(C)CCO)CC[C@@H]12 | Non-toxic | – | 4.5% | Active | 42% | Toxic
4 | COC(=O)[C@]1(C)[C@@H]2CC(=O)[C@H]3[C@@H](C)/C(=C/C(=O)N(C)CCO)CC[C@@H]3[C@@]2(C)CC[C@@H]1O | Non-toxic | Active | – | – | – | –
5 | COC(=O)[C@]1(C)[C@@H]2CC[C@H]3[C@@H](C)/C(=C/C(=O)N(C)CCO)CC[C@@H]3[C@@]2(C)CC[C@@H]1O | Non-toxic | Active | – | – | – | –
6 | COC(=O)[C@@]1(C)CCC[C@@]2(C)[C@H]1CC(=O)[C@H]1[C@@H](C)/C(=C/C(=O)N(C)CCO)CC[C@@H]12 | Non-toxic | Active | – | – | – | –
7 | COc1cc(/C=C/C(=O)CC(=O)/C=C/c2ccc(O)c(OC)c2)ccc1O [CURCUMIN] | – | – | – | – | 45% | –
